Shown are actives, neighbours in structure and some others; about 1.9% of the full set was active somewhere.
ADAM17 inh = ADAM17 inhibitors, primary screen, biochemical, QFRET. Disintegrin and metalloproteinase domain-containing protein 17 (Homo sapiens), P78536. recombinant ADAM17, EDANS/DABCYL FRET peptide cleavage. inhibition, % at 6.95 µM. 370,000 tested, 0.83% active;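 active = inhibition above the mean of compounds lying between control limits plus 3 SD, set per campaign, cut at about 8.5% in these data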
SENP1 inh = human SENP1 catalytic domain inhibitors, primary screen, biochemical, FRET, uHTS; Sentrin-specific protease 1 (Homo sapiens), Q9P0U3; recombinant SENP1 catalytic domain, CyPet-SUMO1-YPet FRET cleavage; inhibition, % at 10 µM; 360,000 tested, 0.21% active; AID 624204, 2012;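 active = inhibition at least 30% at 10 µM, raw YFP signal under a set limit, fluorescence ratio 0.5 to 1.5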
Target sequence (Q9P0U3 419-644 limits assumed): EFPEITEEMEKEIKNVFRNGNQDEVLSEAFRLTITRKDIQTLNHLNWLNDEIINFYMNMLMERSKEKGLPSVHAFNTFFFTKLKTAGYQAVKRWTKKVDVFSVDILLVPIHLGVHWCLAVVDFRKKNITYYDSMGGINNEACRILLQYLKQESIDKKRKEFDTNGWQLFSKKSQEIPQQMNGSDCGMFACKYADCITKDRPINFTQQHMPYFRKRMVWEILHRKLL
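System: Recombinant human SENP1 catalytic domain, His6-tagged | Incubation: Enzyme reaction for 50 min at room temperature, dark | Medium: Tris pH 8 with BME, BSA, NP40 and catalase | Also added: 25 nM SUMO1 FRET substrate | Compound: 10 µM single point, 0.5% DMSO | Measured by: FRET fluorescence in CFP and YFP emission channels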
ADAM10 inh = human ADAM10 inhibitors, primary screen, biochemical, QFRET, HTS; inhibition, % at 7 µM; recombinant ADAM10, EDANS/DABCYL FRET peptide cleavage, 3 h; 370,000 tested, 0.62% active; Disintegrin and metalloproteinase domain-containing protein 10 (Homo sapiens), O14672; AID 720582, 2013;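 active = inhibition above a per-campaign cutoff equal to the mean of compounds falling between control-based bounds plus 3 SD, cut at about 20% in these data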
FAS-TE inh = FAS thioesterase domain inhibitors, primary screen, biochemical, fluorescence intensity, uHTS | Fatty acid synthase (Homo sapiens), P49327 | recombinant FAS-TE, OMFH fluorogenic substrate, fluorescence endpoint | inhibition, % at 15 µM | 360,000 tested, 0.67% active;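 active = compounds whose normalised, plate-corrected inhibition of enzyme fluorescence in the single-dose primary screen is 50% or more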
FAS-TE inh conf = FAS thioesterase domain inhibitors, confirmation, biochemical, fluorescence intensity, single concentration | 2,300 tested, 45% active | shares compounds with FAS-TE inh | recombinant FAS-TE, OMFH fluorogenic substrate | inhibition, % at 15 µM | AID 624325, 2012;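 active = compounds inhibiting the enzyme by at least 50% at 15 µM in any one of the replicates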
Numbers stand for hits; - = inactive; . = no result given.

SMILES | ADAM17 inh | SENP1 inh | ADAM10 inh | FAS-TE inh | FAS-TE inh conf
O=[N+]([O-])c1cccc(-c2nc(-c3cccs3)c(-c3cccs3)[nH]2)c1 | - | - | - | - | .
COC(=O)C1=C(C)NC(C)=C(C(=O)OC)C1c1ccc(OC(=O)c2oc3ccccc3c2C)c(OC)c1 | - | - | - | 52 | -
COc1ccc([N+](=O)[O-])cc1NC(=O)CSc1ccccc1 | - | - | - | - | .
C[C@H](CO)N1C[C@H](C)[C@@H](CN(C)S(=O)(=O)c2ccc(F)cc2)Oc2c(NC(=O)Nc3ccc(C(F)(F)F)cc3)cccc2C1=O | - | - | - | 50 | -
COc1cc(/C=N/NC(=O)Cc2ccccc2)ccc1Oc1ccc([N+](=O)[O-])cc1[N+](=O)[O-] | - | - | - | 59 | -
CC(C)CC1NC(=O)c2cc3ccccc3cc2-n2c1nc1ccc(Cl)cc1c2=O (configuration not stated) | - | - | - | 74 | -
CCCC1CCC2(CC1)CCC2OC(=O)Nc1ccc(F)cc1 (configuration not stated) | - | . | - | . | .
Cc1ccc(S(=O)(=O)N2[C@H](c3ccccc3)CC(=O)[C@@H]3CN(S(=O)(=O)c4ccccc4)[C@H](c4ccccc4)C[C@@H]32)cc1 | - | - | - | 83.4 | -
C[C@H]1CN([C@@H](C)CO)S(=O)(=O)c2ccc(Br)cc2O[C@H]1CN(C)C(=O)Cc1ccccc1 | - | - | - | - | .
O=C(Cc1ccc(F)cc1)Nc1nc(-c2ccc(F)c(F)c2)cs1 | - | - | - | 51 | -
COc1ccc([N+](=O)[O-])cc1NC(=O)CCCOc1ccccc1 | - | - | - | 68 | 71
O=[N+]([O-])c1cc(-c2csc(NCCc3nc4cc(C(F)(F)F)ccc4n3CCCO)n2)ccc1Cl | - | - | - | 80.6 | 69.9
CCN(C(=O)COC(=O)c1ccccc1Nc1ccccc1)c1c(N)n(Cc2ccccc2)c(=O)[nH]c1=O | - | - | - | 77.4 | -
COc1ccc(NC(=O)/C=C/c2ccccc2)c([N+](=O)[O-])c1 | - | - | - | - | .
Cn1c(=O)c2ncn(CC(=O)Nc3ccc(N4CCOCC4)cc3)c2n(C)c1=O | - | - | - | - | .
COC(=O)[C@]12C[C@H](CC(=O)NCCCCc3ccccc3)C(=O)N(Cc3ccc(Cl)cc3Cl)C1=C[C@H](C(C)(C)C)O[C@@H]2C | - | . | - | . | .
O=C(Nc1c(-c2ccccc2)nc2ncccn12)C1CC1 | - | . | - | . | .
COc1ccc(NC(=O)/C(C#N)=C/c2c(C)nn(-c3ccc(F)cc3)c2Cl)cc1OC | - | - | - | 56 | -
O=c1c2ccccc2nc(/C=C/c2c[nH]c3ccccc23)n1CCO | - | - | - | - | .
C=CCn1c(O)c(N=NC(=S)Nc2ccccc2C)c2cc(S(=O)(=O)N3CCOCC3)ccc21 | - | - | - | 64 | -
O=C(Cc1cccc2ccccc12)Nc1ccccc1C(=O)O | - | - | - | - | .
Cc1ccc(C(=O)NCCSC(C)(C)C)cc1 | - | - | - | - | .
COc1ccc(/C=C(\NC(=O)c2ccc(C)cc2)C(=O)NCCN2CCOCC2)cc1 | - | - | - | - | .
O=C1C2C(c3ccccc3)(C(=O)N1c1ccc(Cl)cc1)C2(c1ccccc1)c1ccccc1 (configuration not stated) | - | - | - | 59.7 | -
O=C(Nc1ccncc1)Nc1cccc(C(F)(F)F)c1 | - | - | - | - | .
SMILES | ADAM17 inh | SENP1 inh | ADAM10 inh | FAS-TE inh | FAS-TE inh conf
O=C(Nc1nc(-c2ccc(S(=O)(=O)N3CCCC3)cc2)cs1)c1ccco1 | - | - | - | 70 | 65
O=[N+]([O-])c1ccc(Sc2n[nH]c(-c3ccc(Cl)cc3Cl)n2)nc1 | - | - | - | 62.8 | 59.9
OCCCn1c(CCNc2nc(-c3ccc(Cl)cc3)cs2)nc2cc(C(F)(F)F)ccc21 | - | - | - | - | .
O=C(NCC1CCCCC1)c1cc([N+](=O)[O-])ccc1Cl | - | - | - | 51.0 | 56.0
Cn1c(O)c(N=NC(=S)Nc2ccccc2F)c2cc(S(=O)(=O)N3CCOCC3)ccc21 | - | - | - | - | .
COC1=C[C@H](C(=O)NCCNC(C)=O)[C@@]2(C)Cc3ccccc3[C@H]2CC1=O | - | . | - | . | .
COc1ccc2c(c1)N[C@@](CCN1C(=O)c3ccccc3C1=O)(c1[nH]c3ccccc3c1CCN1C(=O)c3ccccc3C1=O)C2=O | - | . | - | . | .
Brc1ccc(/C=C/C=N/Nc2nc3ccccc3s2)cc1 | - | - | - | - | .
CCCCC[C@@H]1[C@H]2[C@H]3C(=O)N(c4ccccc4)C(=O)[C@H]3CC(=O)[C@H]2[C@H](c2ccccc2)N1S(=O)(=O)c1ccc(C)cc1 | - | - | - | 58.8 | -
CCOC(=O)[C@@]12CN(C(=O)OC(C)(C)C)CC=C1N(Cc1ccc(OC)cc1)C(=O)[C@H]2CC(=O)N1CCSCC1 | - | . | - | . | .
O=c1c2cc3cccnc3nc2ncn1Cc1cccs1 | - | . | - | . | .
COc1cccc(-c2cc(C(=O)Nc3nc4ccccc4s3)c3ccccc3n2)c1 | - | - | - | - | .
CC(=O)O[C@H]1C(=O)[C@]2(C)[C@H]([C@H](OC(=O)c3ccccc3)[C@]3(O)C[C@H](OC(=O)[C@H](O)[C@@H](NC(=O)c4ccccc4)c4ccccc4)C(C)=C1C3(C)C)[C@]1(OC(C)=O)CO[C@@H]1C[C@@H]2O | - | - | - | - | .
C#CCN(C[C@H]1[C@H](OC(=O)NCc2ccc(OC)c(OC)c2)[C@H](OC(=O)NCc2ccc(OC)c(OC)c2)C[C@H]2C(=O)N(c3ccccc3)C(=O)[C@@H]12)S(=O)(=O)c1ccc(C)cc1 | - | - | - | 71 | -
CCOC(=O)Nc1ccc2c(c1)[C@@]1(CC(=O)N(CC(C)C)C1c1ccccc1)C(=O)N2C (some centres not stated) | - | . | - | . | .
COc1ccc(-c2c(C#N)sc(C(N)=O)c2-c2ccc(OC)cc2)cc1 | - | - | - | 60 | -
COc1ccc(C(CC(=O)Nc2cc([N+](=O)[O-])ccc2OC)c2ccccc2)cc1 (configuration not stated) | - | - | - | 61 | 50

From PubChem BioAssay
